Results taken from ChEMBL document CHEMBL4689842, “EUbOPEN Chemogenomics Library wave 1” (2021).

System: HEK-293T
Test: Multiplex assay against HEK293T;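 as to Population Tubulin-Different-Phenotype (%): share of the cells with healthy nuclei that show this phenotype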
Assay type: toxicity, cell-based
Settings: human
Summary of the method: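 At seeding, live cells were stained with Hoechst33342, BioTracker Green Microtubule Cytoskeleton Dye, MitoTracker Red and Annexin V Alexa Fluor 680. After compound addition they were imaged on a CQ1 microscope at 37°C and 5% CO2, and CellPathfinder machine-learning gating sorted them into Hoechst high-intensity objects or normal cells, with normal cells further split into healthy, pyknosed or fragmented nuclei and pyknosed cells into mitotic or apoptotic. Tubulin, mitochondrial-mass and membrane-permeability phenotypes are given as per cents of cells with healthy nuclei.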

[1] = 12 h, 1 µM, compound concentration 1 uM, replicate 1
[2] = 12 h, 1 µM, compound concentration 1 uM, replicate 2
[3] = 12 h, 10 µM, compound concentration 10 uM, replicate 1
[4] = 12 h, 10 µM, compound concentration 10 uM, replicate 2
[5] = 24 h, 1 µM, compound concentration 1 uM, replicate 1
[6] = 24 h, 1 µM, compound concentration 1 uM, replicate 2
[7] = 24 h, 10 µM, compound concentration 10 uM, replicate 1
[8] = 24 h, 10 µM, compound concentration 10 uM, replicate 2
[9] = 48 h, 1 µM, compound concentration 1 uM, replicate 1
[10] = 48 h, 1 µM, compound concentration 1 uM, replicate 2
[11] = 48 h, 10 µM, compound concentration 10 uM, replicate 1
[12] = 48 h, 10 µM, compound concentration 10 uM, replicate 2

SMILES: O=C(Nc1ccc(-n2nc(-c3cccnc3)cc2C(F)(F)F)cn1)c1ccc(-c2ccccc2)c(F)c1 [BI 2049]
- Population Apoptotic (%) [1]: 46%
- Population Fragmented Nuclei (%) [1]: 22%
- Population Healthy Nuclei (%) [1]: 24%
- Population Hoechst High Intensity Objects (%) [1]: 21%
- Population Membrane Permeable-Phenotype (%) [1]: 0%
- Population Mitochondria Different-Phenotype (%) [1]: 60%
- Population Mitotic Cells (%) [1]: 53%
- Population Normal (%) [1]: 78%
- Population Pyknosed Nuclei (%) [1]: 53%
- Population Tubulin-Different-Phenotype (%) [1]: 10%
- Total Cell Count [1]: 147
- Population Apoptotic (%) [2]: 3%
- Population Fragmented Nuclei (%) [2]: 11%
- Population Healthy Nuclei (%) [2]: 37%
- Population Hoechst High Intensity Objects (%) [2]: 2%
- Population Membrane Permeable-Phenotype (%) [2]: 3%
- Population Mitochondria Different-Phenotype (%) [2]: 8%
- Population Mitotic Cells (%) [2]: 96%
- Population Normal (%) [2]: 97%
- Population Pyknosed Nuclei (%) [2]: 51%
- Population Tubulin-Different-Phenotype (%) [2]: 1%
- Total Cell Count [2]: 166
- Population Apoptotic (%) [3]: 63%
- Population Fragmented Nuclei (%) [3]: 12%
- Population Healthy Nuclei (%) [3]: 23%
- Population Hoechst High Intensity Objects (%) [3]: 11%
- Population Membrane Permeable-Phenotype (%) [3]: 3%
- Population Mitochondria Different-Phenotype (%) [3]: 90%
- Population Mitotic Cells (%) [3]: 36%
- Population Normal (%) [3]: 88%
- Population Pyknosed Nuclei (%) [3]: 64%
- Population Tubulin-Different-Phenotype (%) [3]: 65%
- Total Cell Count [3]: 254
- Population Apoptotic (%) [4]: 12%
- Population Fragmented Nuclei (%) [4]: 5%
- Population Healthy Nuclei (%) [4]: 47%
- Population Hoechst High Intensity Objects (%) [4]: 3%
- Population Membrane Permeable-Phenotype (%) [4]: 9%
- Population Mitochondria Different-Phenotype (%) [4]: 15%
- Population Mitotic Cells (%) [4]: 88%
- Population Normal (%) [4]: 96%
- Population Pyknosed Nuclei (%) [4]: 47%
- Population Tubulin-Different-Phenotype (%) [4]: 13%
- Total Cell Count [4]: 276
- Population Apoptotic (%) [5]: 65%
- Population Fragmented Nuclei (%) [5]: 25%
- Population Healthy Nuclei (%) [5]: 30%
- Population Hoechst High Intensity Objects (%) [5]: 26%
- Population Membrane Permeable-Phenotype (%) [5]: 6%
- Population Mitochondria Different-Phenotype (%) [5]: 59%
- Population Mitotic Cells (%) [5]: 34%
- Population Normal (%) [5]: 73%
- Population Pyknosed Nuclei (%) [5]: 43%
- Population Tubulin-Different-Phenotype (%) [5]: 31%
- Total Cell Count [5]: 143
- Population Apoptotic (%) [6]: 12%
- Population Fragmented Nuclei (%) [6]: 7%
- Population Healthy Nuclei (%) [6]: 73%
- Population Hoechst High Intensity Objects (%) [6]: 4%
- Population Membrane Permeable-Phenotype (%) [6]: 3%
- Population Mitochondria Different-Phenotype (%) [6]: 6%
- Population Mitotic Cells (%) [6]: 87%
- Population Normal (%) [6]: 95%
- Population Pyknosed Nuclei (%) [6]: 19%
- Population Tubulin-Different-Phenotype (%) [6]: 4%
- Total Cell Count [6]: 212
- Population Apoptotic (%) [7]: 60%
- Population Fragmented Nuclei (%) [7]: 12%
- Population Healthy Nuclei (%) [7]: 27%
- Population Hoechst High Intensity Objects (%) [7]: 13%
- Population Membrane Permeable-Phenotype (%) [7]: 3%
- Population Mitochondria Different-Phenotype (%) [7]: 82%
- Population Mitotic Cells (%) [7]: 39%
- Population Normal (%) [7]: 86%
- Population Pyknosed Nuclei (%) [7]: 60%
- Population Tubulin-Different-Phenotype (%) [7]: 53%
- Total Cell Count [7]: 266
- Population Apoptotic (%) [8]: 5%
- Population Fragmented Nuclei (%) [8]: 6%
- Population Healthy Nuclei (%) [8]: 64%
- Population Hoechst High Intensity Objects (%) [8]: 2%
- Population Membrane Permeable-Phenotype (%) [8]: 6%
- Population Mitochondria Different-Phenotype (%) [8]: 14%
- Population Mitotic Cells (%) [8]: 94%
- Population Normal (%) [8]: 97%
- Population Pyknosed Nuclei (%) [8]: 29%
- Population Tubulin-Different-Phenotype (%) [8]: 23%
- Total Cell Count [8]: 339
- Population Apoptotic (%) [9]: 54%
- Population Fragmented Nuclei (%) [9]: 27%
- Population Healthy Nuclei (%) [9]: 35%
- Population Hoechst High Intensity Objects (%) [9]: 18%
- Population Membrane Permeable-Phenotype (%) [9]: 2%
- Population Mitochondria Different-Phenotype (%) [9]: 20%
- Population Mitotic Cells (%) [9]: 46%
- Population Normal (%) [9]: 81%
- Population Pyknosed Nuclei (%) [9]: 37%
- Population Tubulin-Different-Phenotype (%) [9]: 14%
- Total Cell Count [9]: 166
- Population Apoptotic (%) [10]: 11%
- Population Fragmented Nuclei (%) [10]: 7%
- Population Healthy Nuclei (%) [10]: 83%
- Population Hoechst High Intensity Objects (%) [10]: 2%
- Population Mitochondria Different-Phenotype (%) [10]: 3%
- Population Mitotic Cells (%) [10]: 88%
- Population Normal (%) [10]: 97%
- Population Pyknosed Nuclei (%) [10]: 8%
- Population Tubulin-Different-Phenotype (%) [10]: 6%
- Total Cell Count [10]: 420
- Population Apoptotic (%) [11]: 55%
- Population Fragmented Nuclei (%) [11]: 14%
- Population Healthy Nuclei (%) [11]: 28%
- Population Hoechst High Intensity Objects (%) [11]: 18%
- Population Membrane Permeable-Phenotype (%) [11]: 1%
- Population Mitochondria Different-Phenotype (%) [11]: 52%
- Population Mitotic Cells (%) [11]: 44%
- Population Normal (%) [11]: 81%
- Population Pyknosed Nuclei (%) [11]: 56%
- Population Tubulin-Different-Phenotype (%) [11]: 40%
- Total Cell Count [11]: 298
- Population Apoptotic (%) [12]: 7%
- Population Fragmented Nuclei (%) [12]: 6%
- Population Healthy Nuclei (%) [12]: 82%
- Population Hoechst High Intensity Objects (%) [12]: 2%
- Population Membrane Permeable-Phenotype (%) [12]: 5%
- Population Mitochondria Different-Phenotype (%) [12]: 4%
- Population Mitotic Cells (%) [12]: 92%
- Population Normal (%) [12]: 97%
- Population Pyknosed Nuclei (%) [12]: 10%
- Population Tubulin-Different-Phenotype (%) [12]: 21%
- Total Cell Count [12]: 633

SMILES: CNC(=O)c1ccc(Nc2nc(OC3CCCC3)c3c(-c4ccc5nc(C)oc5c4)c[nH]c3n2)c(OC)c1
- Population Apoptotic (%) [1]: 36%
- Population Fragmented Nuclei (%) [1]: 20%
- Population Healthy Nuclei (%) [1]: 22%
- Population Hoechst High Intensity Objects (%) [1]: 22%
- Population Membrane Permeable-Phenotype (%) [1]: 19%
- Population Mitochondria Different-Phenotype (%) [1]: 28%
- Population Mitotic Cells (%) [1]: 63%
- Population Normal (%) [1]: 77%
- Population Pyknosed Nuclei (%) [1]: 57%
- Population Tubulin-Different-Phenotype (%) [1]: 76%
- Total Cell Count [1]: 469
- Population Apoptotic (%) [2]: 37%
- Population Fragmented Nuclei (%) [2]: 2%
- Population Healthy Nuclei (%) [2]: 77%
- Population Hoechst High Intensity Objects (%) [2]: 4%
- Population Membrane Permeable-Phenotype (%) [2]: 18%
- Population Mitochondria Different-Phenotype (%) [2]: 47%
- Population Mitotic Cells (%) [2]: 62%
- Population Normal (%) [2]: 95%
- Population Pyknosed Nuclei (%) [2]: 19%
- Population Tubulin-Different-Phenotype (%) [2]: 94%
- Total Cell Count [2]: 712
- Population Apoptotic (%) [3]: 26%
- Population Fragmented Nuclei (%) [3]: 19%
- Population Healthy Nuclei (%) [3]: 50%
- Population Hoechst High Intensity Objects (%) [3]: 20%
- Population Membrane Permeable-Phenotype (%) [3]: 22%
- Population Mitochondria Different-Phenotype (%) [3]: 13%
- Population Mitotic Cells (%) [3]: 73%
- Population Normal (%) [3]: 79%
- Population Pyknosed Nuclei (%) [3]: 30%
- Population Tubulin-Different-Phenotype (%) [3]: 58%
- Total Cell Count [3]: 532
- Population Apoptotic (%) [4]: 14%
- Population Fragmented Nuclei (%) [4]: 3%
- Population Healthy Nuclei (%) [4]: 91%
- Population Hoechst High Intensity Objects (%) [4]: 5%
- Population Membrane Permeable-Phenotype (%) [4]: 13%
- Population Mitochondria Different-Phenotype (%) [4]: 27%
- Population Mitotic Cells (%) [4]: 85%
- Population Normal (%) [4]: 94%
- Population Pyknosed Nuclei (%) [4]: 4%
- Population Tubulin-Different-Phenotype (%) [4]: 83%
- Total Cell Count [4]: 1205
- Population Apoptotic (%) [5]: 61%
- Population Fragmented Nuclei (%) [5]: 28%
- Population Healthy Nuclei (%) [5]: 13%
- Population Hoechst High Intensity Objects (%) [5]: 25%
- Population Membrane Permeable-Phenotype (%) [5]: 10%
- Population Mitochondria Different-Phenotype (%) [5]: 54%
- Population Mitotic Cells (%) [5]: 38%
- Population Normal (%) [5]: 74%
- Population Pyknosed Nuclei (%) [5]: 57%
- Population Tubulin-Different-Phenotype (%) [5]: 58%
- Total Cell Count [5]: 472
- Population Apoptotic (%) [6]: 43%
- Population Fragmented Nuclei (%) [6]: 3%
- Population Healthy Nuclei (%) [6]: 80%
- Population Hoechst High Intensity Objects (%) [6]: 9%
- Population Membrane Permeable-Phenotype (%) [6]: 5%
- Population Mitochondria Different-Phenotype (%) [6]: 66%
- Population Mitotic Cells (%) [6]: 56%
- Population Normal (%) [6]: 90%
- Population Pyknosed Nuclei (%) [6]: 15%
- Population Tubulin-Different-Phenotype (%) [6]: 78%
- Total Cell Count [6]: 721
- Population Apoptotic (%) [7]: 24%
- Population Fragmented Nuclei (%) [7]: 20%
- Population Healthy Nuclei (%) [7]: 62%
- Population Hoechst High Intensity Objects (%) [7]: 15%
- Population Membrane Permeable-Phenotype (%) [7]: 23%
- Population Mitochondria Different-Phenotype (%) [7]: 15%
- Population Mitotic Cells (%) [7]: 75%
- Population Normal (%) [7]: 84%
- Population Pyknosed Nuclei (%) [7]: 17%
- Population Tubulin-Different-Phenotype (%) [7]: 81%
- Total Cell Count [7]: 481
- Population Apoptotic (%) [8]: 11%
- Population Fragmented Nuclei (%) [8]: 10%
- Population Healthy Nuclei (%) [8]: 86%
- Population Hoechst High Intensity Objects (%) [8]: 5%
- Population Membrane Permeable-Phenotype (%) [8]: 17%
- Population Mitochondria Different-Phenotype (%) [8]: 11%
- Population Mitotic Cells (%) [8]: 88%
- Population Normal (%) [8]: 94%
- Population Pyknosed Nuclei (%) [8]: 2%
- Population Tubulin-Different-Phenotype (%) [8]: 87%
- Total Cell Count [8]: 1423
